Assays:
[1] = Toxicity in monkey assessed as organ toxicity after 2 weeks repeated dosage; type: organism-based, Macaca mulatta; conditions: rhesus monkey, in vivo
Procedure, shortened: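 2-week repeated-dose toxicity study; rats n = 5 per sex, monkeys n = 1 per sex.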

[2] = Volume of distribution at steady state in monkey at 1 mg/kg, iv; type: ADME, organism-based, Macaca mulatta; parameters: dose 1 mg/kg, route intravenous; conditions: rhesus monkey, in vivo, read-out: Vdss
[3] = Half life in monkey at 1 mg/kg, iv; type: ADME, organism-based, Macaca mulatta; parameters: dose 1 mg/kg, route intravenous; conditions: rhesus monkey, in vivo
[4] = Half life in monkey at 3 mg/kg, po; type: ADME, organism-based, Macaca mulatta; parameters: dose 3 mg/kg, route oral; conditions: rhesus monkey, in vivo
[5] = Clearance in monkey at 1 mg/kg, iv; type: ADME, organism-based, Macaca mulatta; parameters: dose 1 mg/kg, route intravenous; conditions: rhesus monkey, in vivo
Cytochrome P450 2A6 = molecular target: T1, Cytochrome P450 2A6 (Homo sapiens, UniProt P11509); test: Inhibition of CYP2A6; type: ADME
T1 sequence (P11509 whole entry): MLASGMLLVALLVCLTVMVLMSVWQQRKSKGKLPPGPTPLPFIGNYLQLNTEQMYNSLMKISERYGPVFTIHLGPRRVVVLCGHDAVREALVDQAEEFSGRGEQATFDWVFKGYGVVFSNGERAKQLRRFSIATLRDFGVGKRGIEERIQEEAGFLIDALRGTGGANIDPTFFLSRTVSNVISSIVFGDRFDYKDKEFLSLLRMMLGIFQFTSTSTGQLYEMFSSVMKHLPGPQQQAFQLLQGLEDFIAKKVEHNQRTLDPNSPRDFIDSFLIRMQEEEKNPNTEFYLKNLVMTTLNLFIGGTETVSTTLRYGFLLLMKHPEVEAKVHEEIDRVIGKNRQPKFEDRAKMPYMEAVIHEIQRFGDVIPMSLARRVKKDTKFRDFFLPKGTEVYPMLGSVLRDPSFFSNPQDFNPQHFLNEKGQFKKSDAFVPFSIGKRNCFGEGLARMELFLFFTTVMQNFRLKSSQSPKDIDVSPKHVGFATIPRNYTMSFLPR

[6] = Volume of distribution at steady state in rat at 1 mg/kg, iv; type: ADME, organism-based; parameters: dose 1 mg/kg, route intravenous; conditions: in vivo, read-out: Vdss
[7] = Cmax in rat at 3 mg/kg, po; type: ADME, organism-based; parameters: dose 3 mg/kg, route oral; conditions: in vivo
[8] = Cmax in dog at 3 mg/kg, po; type: ADME, organism-based, Canis lupus familiaris; parameters: dose 3 mg/kg, route oral; conditions: in vivo
Dipeptidyl peptidase 4 = Dipeptidyl peptidase 4 (Homo sapiens, UniProt P27487); test: Inhibition of DPP4 in human plasma assessed as formation of 7-amino-4-methylcoumarin from glycyl-L-proline 4-methylcoumaryl-7-amide by fluorescence assay
Sequence of Dipeptidyl peptidase 4 (P27487 whole entry): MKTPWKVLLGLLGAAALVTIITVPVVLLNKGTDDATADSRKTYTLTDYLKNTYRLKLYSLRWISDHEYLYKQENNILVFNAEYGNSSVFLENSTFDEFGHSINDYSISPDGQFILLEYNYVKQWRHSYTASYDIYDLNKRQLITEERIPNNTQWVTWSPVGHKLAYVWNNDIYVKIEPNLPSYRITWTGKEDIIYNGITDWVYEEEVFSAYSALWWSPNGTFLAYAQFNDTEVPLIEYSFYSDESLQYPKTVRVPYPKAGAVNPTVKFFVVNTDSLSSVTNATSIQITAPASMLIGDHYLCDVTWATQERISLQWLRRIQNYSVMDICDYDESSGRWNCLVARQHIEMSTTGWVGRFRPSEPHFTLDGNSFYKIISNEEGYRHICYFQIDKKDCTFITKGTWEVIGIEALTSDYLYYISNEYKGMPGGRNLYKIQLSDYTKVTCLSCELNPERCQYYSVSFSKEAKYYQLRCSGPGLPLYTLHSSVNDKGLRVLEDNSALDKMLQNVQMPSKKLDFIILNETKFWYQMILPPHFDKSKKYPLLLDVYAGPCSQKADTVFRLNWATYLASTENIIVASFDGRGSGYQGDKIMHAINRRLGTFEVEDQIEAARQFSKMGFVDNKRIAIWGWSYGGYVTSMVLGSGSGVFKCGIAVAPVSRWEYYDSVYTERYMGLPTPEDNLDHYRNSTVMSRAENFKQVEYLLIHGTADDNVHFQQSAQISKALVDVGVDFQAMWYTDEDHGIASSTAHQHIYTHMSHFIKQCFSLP

[9] = Oral bioavailability in rat at 3 mg/kg; type: ADME, organism-based; conditions: in vivo
Dipeptidyl peptidase 2 = Dipeptidyl peptidase 2 (Homo sapiens, UniProt Q9UHL4); test: Inhibition of DPP2
[10] = molecular target: T2, Muscarinic acetylcholine receptor M2 (Homo sapiens, UniProt P08172); test: Binding affinity to muscarinic receptor 2
T2 sequence (P08172 whole entry): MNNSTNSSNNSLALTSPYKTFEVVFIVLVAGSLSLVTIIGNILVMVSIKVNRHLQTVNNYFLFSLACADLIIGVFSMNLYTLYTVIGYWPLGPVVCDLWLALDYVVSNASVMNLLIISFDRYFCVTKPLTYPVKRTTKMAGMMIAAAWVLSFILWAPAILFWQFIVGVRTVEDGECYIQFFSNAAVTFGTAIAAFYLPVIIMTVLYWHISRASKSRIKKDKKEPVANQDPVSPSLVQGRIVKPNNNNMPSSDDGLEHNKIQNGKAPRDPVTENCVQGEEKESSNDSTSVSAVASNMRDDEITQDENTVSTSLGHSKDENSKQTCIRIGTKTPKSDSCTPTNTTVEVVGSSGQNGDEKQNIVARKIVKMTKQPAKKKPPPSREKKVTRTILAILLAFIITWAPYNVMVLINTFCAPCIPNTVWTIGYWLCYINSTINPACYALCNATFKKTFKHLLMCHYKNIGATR

[11] = Clearance in dog at 1 mg/kg, iv; type: ADME, organism-based, Canis lupus familiaris; parameters: dose 1 mg/kg, route intravenous; conditions: in vivo
Cytochrome P450 3A4 = Cytochrome P450 3A4 (Homo sapiens, UniProt P08684); test: Inhibition of CYP3A4; type: ADME
Sequence of Cytochrome P450 3A4 (P08684 whole entry): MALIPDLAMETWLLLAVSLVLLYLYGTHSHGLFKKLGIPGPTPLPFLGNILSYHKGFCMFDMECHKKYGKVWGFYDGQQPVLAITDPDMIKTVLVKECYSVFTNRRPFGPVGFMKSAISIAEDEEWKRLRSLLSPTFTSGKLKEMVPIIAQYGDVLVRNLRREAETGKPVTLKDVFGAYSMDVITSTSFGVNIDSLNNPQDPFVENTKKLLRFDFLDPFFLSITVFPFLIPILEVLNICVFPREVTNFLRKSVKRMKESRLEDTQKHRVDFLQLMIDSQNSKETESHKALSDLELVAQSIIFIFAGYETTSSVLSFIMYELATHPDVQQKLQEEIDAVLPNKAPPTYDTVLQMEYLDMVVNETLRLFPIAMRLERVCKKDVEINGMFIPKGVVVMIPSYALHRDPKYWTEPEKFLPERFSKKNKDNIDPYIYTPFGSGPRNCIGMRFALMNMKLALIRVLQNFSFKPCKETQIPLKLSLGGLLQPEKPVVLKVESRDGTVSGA

[12] = AUC in Zucker fatty rat at 3 mg/kg, po after 3 hrs; type: ADME, organism-based; parameters: time < 3 hr, dose 3 mg/kg, route oral; conditions: plasma
[13] = Half life in dog at 3 mg/kg, po; type: ADME, organism-based, Canis lupus familiaris; parameters: dose 3 mg/kg, route oral; conditions: in vivo
Dipeptidyl peptidase 8 = Dipeptidyl peptidase 8 (Homo sapiens, UniProt Q6V1X1); test: Inhibition of DPP8
Sequence of Dipeptidyl peptidase 8 (Q6V1X1 whole entry): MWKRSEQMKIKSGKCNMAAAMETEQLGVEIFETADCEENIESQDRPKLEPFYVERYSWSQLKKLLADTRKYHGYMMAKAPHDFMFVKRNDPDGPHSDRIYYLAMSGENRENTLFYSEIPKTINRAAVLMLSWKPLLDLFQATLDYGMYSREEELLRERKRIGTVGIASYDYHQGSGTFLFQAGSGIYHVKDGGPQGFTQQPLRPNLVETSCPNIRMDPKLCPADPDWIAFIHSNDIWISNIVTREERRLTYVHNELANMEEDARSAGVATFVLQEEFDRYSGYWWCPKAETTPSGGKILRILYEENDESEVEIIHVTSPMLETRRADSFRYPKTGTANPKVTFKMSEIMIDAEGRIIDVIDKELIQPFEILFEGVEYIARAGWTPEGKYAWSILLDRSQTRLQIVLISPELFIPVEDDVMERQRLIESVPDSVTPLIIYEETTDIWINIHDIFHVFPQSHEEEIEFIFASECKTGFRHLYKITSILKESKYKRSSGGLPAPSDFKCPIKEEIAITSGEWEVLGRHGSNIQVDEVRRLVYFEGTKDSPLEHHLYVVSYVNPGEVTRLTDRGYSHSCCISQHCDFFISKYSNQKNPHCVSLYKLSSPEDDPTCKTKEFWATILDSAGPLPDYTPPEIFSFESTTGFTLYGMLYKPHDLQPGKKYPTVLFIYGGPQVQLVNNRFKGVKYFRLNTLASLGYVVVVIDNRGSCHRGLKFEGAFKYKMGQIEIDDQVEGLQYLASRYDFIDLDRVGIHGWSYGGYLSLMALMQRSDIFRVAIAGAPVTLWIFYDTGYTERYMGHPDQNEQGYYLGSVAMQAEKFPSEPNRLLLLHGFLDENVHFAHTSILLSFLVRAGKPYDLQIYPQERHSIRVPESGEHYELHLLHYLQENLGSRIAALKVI

[14] = Half life in dog at 1 mg/kg, iv; type: ADME, organism-based, Canis lupus familiaris; parameters: dose 1 mg/kg, route intravenous; conditions: in vivo
Cytochrome P450 1A2 = molecular target: T3, Cytochrome P450 1A2 (Homo sapiens, UniProt P05177); test: Inhibition of CYP1A2; type: ADME
T3 sequence (P05177 whole entry): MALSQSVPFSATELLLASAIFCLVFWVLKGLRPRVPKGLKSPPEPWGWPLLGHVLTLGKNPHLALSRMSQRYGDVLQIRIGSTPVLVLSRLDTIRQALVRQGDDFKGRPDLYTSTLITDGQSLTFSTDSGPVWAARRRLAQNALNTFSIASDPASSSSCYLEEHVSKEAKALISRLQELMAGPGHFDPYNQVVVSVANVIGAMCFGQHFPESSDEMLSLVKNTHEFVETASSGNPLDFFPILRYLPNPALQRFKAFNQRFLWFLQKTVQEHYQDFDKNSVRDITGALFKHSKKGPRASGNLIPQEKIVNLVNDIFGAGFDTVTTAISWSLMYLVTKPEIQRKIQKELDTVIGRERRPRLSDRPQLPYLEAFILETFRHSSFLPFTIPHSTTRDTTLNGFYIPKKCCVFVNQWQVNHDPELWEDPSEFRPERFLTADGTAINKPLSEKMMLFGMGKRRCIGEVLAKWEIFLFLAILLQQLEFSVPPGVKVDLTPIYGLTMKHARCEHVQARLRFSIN

[15] = Half life in rat at 3 mg/kg, po; type: ADME, organism-based; parameters: dose 3 mg/kg, route oral; conditions: in vivo
[16] = Cmax in Zucker fatty rat at 3 mg/kg, po after 3 hrs; type: ADME, organism-based; parameters: dose 3 mg/kg, route oral; conditions: in vivo
[17] = Cmax in monkey at 3 mg/kg, po; type: ADME, organism-based, Macaca mulatta; parameters: dose 3 mg/kg, route oral; conditions: rhesus monkey, in vivo
Rattus norvegicus = test: Antidiabetic activity in po dosed Zucker fatty rat assessed as reduction of blood glucose level pretreated 30 mins before glucose challenge by oral glucose tolerance test; type: functional, organism-based
Procedure, shortened: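 Male Zucker fatty rats, 10 weeks old, fasted 24 h, with Zucker lean rats as reference. Oral dose of 0.03–1.0 mg/kg in 0.5% methylcellulose, or vehicle alone, 30 min before oral glucose at 2 g/kg. Tail blood taken at -30, 0, 10, 30, 60 and 120 min and deproteinized with perchloric acid. Glucose measured by colorimetric kit (A505–A700) in duplicate. AUC over 0–120 min; n = 4–9; Dunnett test.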

[18] = Plasma protein binding in human; type: ADME, cell-free; conditions: read-out: PPB (converted)
Salmonella typhimurium = test: Genotoxicity in Salmonella Typhimurium by Ames test; type: toxicity, organism-based; conditions: salmonella enterica subsp. enterica serovar typhimurium
[19] = Clearance in rat at 1 mg/kg, iv; type: ADME, organism-based; parameters: dose 1 mg/kg, route intravenous; conditions: in vivo

- Vd [2]: 10 L/kg
- half-life [3]: 4.8 h
- half-life [4]: 15 h
- clearance [5]: 38 mL/min/kg
- IC50 (Cytochrome P450 2A6): > 50 µM
- Vd [6]: 6.5 L/kg
- Cmax [7]: 76 ng/mL
- Cmax [8]: 245 ng/mL
- IC50 (Dipeptidyl peptidase 4): 0.0011 µM
- bioavailability [9]: 52%
- IC50 (Dipeptidyl peptidase 2): > 50 µM
- IC50 [10]: > 10 µM
- clearance [11]: 29 mL/min/kg
- IC50 (Cytochrome P450 3A4): > 50 µM
- AUC at 3 h [12]: 2170 ng·h/mL
- half-life [13]: 3.9 h
- IC50 (Dipeptidyl peptidase 8): > 50 µM
- half-life [14]: 3.1 h
- IC50 (Cytochrome P450 1A2): > 50 µM
- half-life [15]: 3.3 h
- Cmax [16]: 309 ng/mL
- Cmax [17]: 77 ng/mL
- fraction unbound [18]: 0.27
- clearance [19]: 40 mL/min/kg
SMILES: Cn1c(=O)c2c(cc(N3CCC[C@@](C)(N)C3)n2Cc2cc(F)ccc2C#N)n(C)c1=O
- NOAEL at 336 h [1]: 60 mg/kg/day
- Activity (Rattus norvegicus): Dose-dependent effect
- Activity (Salmonella typhimurium): Non-toxic

Reference: ChEMBL document CHEMBL1817578, “2-({6-[(3R)-3-amino-3-methylpiperidine-1-yl]-1,3-dimethyl-2,4-dioxo-1,2,3,4-tetrahydro-5H-pyrrolo[3,2-d]pyrimidine-5-yl}methyl)-4-fluorobenzonitrile (DSR-12727): a potent, orally active dipeptidyl peptidase IV inhibitor without mechanism-based inactivation of CYP3A” (Bioorg Med Chem, 2011)
